Only some compounds are listed: those with a hit (about 1.7% of all), similar ones and a draw of the others.
m5-HT2A agonist – mouse HTR2A agonism via beta-arrestin recruitment; activation, % at 7.6 µM; CHO-K1 mHTR2A beta-arrestin complementation, luminescence; percent of 30 µM serotonin response; AID 624169; 360,000 tested, 0.66% active;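 active = activation above a run cutoff, the mean activation of all tested compounds plus 3 SD, cut at about 14% in these data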
Target sequence (P35363 whole entry, looked up): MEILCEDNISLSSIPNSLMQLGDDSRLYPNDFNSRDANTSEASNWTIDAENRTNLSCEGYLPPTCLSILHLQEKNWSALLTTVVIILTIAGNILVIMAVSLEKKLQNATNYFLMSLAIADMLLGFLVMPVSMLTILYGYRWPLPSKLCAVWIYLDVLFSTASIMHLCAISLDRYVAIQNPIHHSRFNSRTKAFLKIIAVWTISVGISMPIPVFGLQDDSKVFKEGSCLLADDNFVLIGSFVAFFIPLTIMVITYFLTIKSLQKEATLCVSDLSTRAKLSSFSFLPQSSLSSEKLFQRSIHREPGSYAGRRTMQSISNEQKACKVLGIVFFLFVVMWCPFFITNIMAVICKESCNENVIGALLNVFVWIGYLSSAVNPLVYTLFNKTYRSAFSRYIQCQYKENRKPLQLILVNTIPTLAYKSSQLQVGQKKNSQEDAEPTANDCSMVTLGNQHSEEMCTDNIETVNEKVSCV
T cell HTS – T cell immune modulation candidate. 2C CD8+ T cell-vesicle binding, flow cytometry; stronger effect = lower value. response (vesicle binding), % at 7 µM. 330,000 tested, 0.068% active;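 active = response, share of CD8 T cells binding vesicles, and their 90th percentile fluorescence all below set limits, cut at about 80% in these data, passing the limit was not always enough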;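 note: values below 100% mean blocked vesicle binding to the CD8+ T cells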
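Also added: QL9-peptide-loaded Drosophila micro-vesicles bearing Ld, ICAM-1 and B7-1; Test system: purified 2C TCR transgenic mouse naive CD8+ T cells; Measured by: cytometric PE anti-B7-1 and Alexa647 anti-CD8 signals after 1% paraformaldehyde fixation; Timing: binding step 1.5 h, 37 °C, antibody labelling 20 min, ice.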
JMJD2C inh – blocks human GASC-1 demethylase activity. GST-JMJD2C(1-420) H3K9me3 demethylation, DELFIA europium. inhibition, % at 2.35 µM. 330,000 tested, 0.069% active. AID 2099;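 active = more than half of a compound's replicate wells show inhibition beyond 50%, single wells judged on their own value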;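 note: signal counts dimethyl H3K9 product captured on neutravidin plate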
PP5 inh – inhibitors of human protein phosphatase 5 (PP5). purified PP5c, OMFP substrate fluorescence. inhibition, % at 6.7 µM. AID 1987. 320,000 tested, 0.18% active;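 active = inhibition above the campaign's mean inhibition across all tested compounds plus 3 SD, cut at about 9.5% in these data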
PP1 inh – counter-screen for PP5 inhibitors: inhibitors of human PP1-alpha | P62136 | purified PP1alpha, OMFP fluorescence | inhibition, % at 6.7 µM | 320,000 tested, 0.9% active;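 active = inhibition above the mean inhibition of all tested compounds plus 3 SD, computed separately for each screening campaign, cut at about 15% in these data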
PP5 inh confirm – confirmation of human PP5 phosphatase inhibitors; shares compounds with PP5 inh; Purified PP5, fluorogenic phosphatase substrate, fluorescence; inhibition, % at 6.7 µM; 460 tested, 22% active; AID 2331; in the data active = inhibition above about 9.5%
PP1 counter 3x – PP1 phosphatase inhibition, counter-screen for PP5 inhibitors; AID 2355; PP1 enzyme, fluorescent phosphatase substrate; 460 tested, 4% active; inhibition, % at 6.7 µM; shares compounds with PP5 inh; in the data active = inhibition above about 16%
Of the large screens only hits and unclear results are named; the others gave an inactive call (follow-up assays come after a bar, where shown).

Cc1csc(NC(=O)c2ccccc2)n1	none
O=[N+]([O-])c1cccnc1N1CCC(c2cc(-c3cccc(C(F)(F)F)c3)n[nH]2)CC1	PP5 inh 10.4 | PP5 inh confirm inactive | PP1 counter 3x inactive
Cc1ccccc1C(=O)NC1CCN(CC(=O)Nc2ccc(N(C)C)cc2)CC1	none
CCOc1ccc(NC(=S)Nc2ccc3nsnc3c2)cc1	PP5 inh 11.6 | PP5 inh confirm 49.2 | PP1 counter 3x inactive
Cc1cc(-c2ccccc2)n(-c2cc(N/N=C/c3ccccc3O)ncn2)n1	PP1 inh 15.5
CC(=O)NC(c1cccc(F)c1)c1nc(-c2ccccc2)cs1 (configuration not stated)	none (no result: T cell HTS, JMJD2C inh, PP5 inh, PP1 inh)
O=C(Nc1ccc(Cl)cc1)N1CCCN(c2ccc(C(F)(F)F)cc2[N+](=O)[O-])CC1	PP5 inh 12 | PP5 inh confirm inactive | PP1 counter 3x inactive
CC(C)(CNC(=O)c1cc2c(s1)CCCC2)N1CCOCC1	T cell HTS 68.5
O=C(Nc1ccc(Nc2ccccc2)cc1)c1cccc(F)c1	PP5 inh 9.8 | PP5 inh confirm inactive | PP1 counter 3x inactive
COc1ccc(S(=O)(=O)NC2CC2)cc1Cl	none
COc1ccc(C(=O)N2CCc3cc(OC)c(OC)cc3C2)cc1OC	none
Cc1ccc2nc(NNC(=O)c3ccc4c(c3)OCCO4)sc2c1	none
O=C(O)CCC(=O)Nc1ccc(-c2csc(Nc3cccc4ccccc34)n2)cc1	none (no result: T cell HTS)
O=C(Nc1ccc(C(=O)O)cc1)/C(=C\c1ccc([N+](=O)[O-])cc1)NC(=O)c1ccc(Br)cc1	none
CC(=O)c1cccc(-c2ccc3c(=O)[nH]c(Nc4ccccc4)cc3c2)c1	PP5 inh 9.7 | PP5 inh confirm 29 | PP1 counter 3x 21
O=C1C2C3C=CC(C3)C2C(=O)N1c1nc2ccccc2s1 (configuration not stated)	none
CCCN(CCC)C(=O)CC(c1ccccc1)c1cc(Br)ccc1O (configuration not stated)	PP5 inh 12 | PP5 inh confirm inactive | PP1 counter 3x inactive
COc1ccc(NC(=O)CN(C)C(=O)C2CC(=O)N(Cc3ccc(C)cc3)C2)cc1 (configuration not stated)	none
COc1ccc(C(C)C)cc1S(=O)(=O)N1CC(C)OC(C)C1 (configuration not stated)	PP5 inh 10 | PP5 inh confirm inactive | PP1 counter 3x inactive
Cc1ccc(-c2nnc(Nc3ccc(O)cc3)c3ccccc23)cc1S(=O)(=O)NCCO	none (no result: PP5 inh, PP1 inh)
CC(=O)C1=C(C)OC2(O)c3ccccc3C(=O)C12O (configuration not stated)	PP5 inh 14.4 | PP5 inh confirm 34.5 | PP1 counter 3x inactive
O=c1[nH]c(Nc2ccccc2)cc2cc(Br)ccc12	PP5 inh 14 | PP5 inh confirm 34 | PP1 counter 3x inactive
COC(=O)CCC(=O)OC1(C)C(=O)C=C2C=C(C3CC3)N(C3CCCCC3)C=C2C1=O (configuration not stated)	none
O=C(NC1(O)C(=O)c2ccccc2C1=O)c1c(Cl)cccc1Cl	PP5 inh 16 | PP5 inh confirm 42 | PP1 counter 3x inactive
COc1ccc(NC(=O)[C@H](Cc2c[nH]c3ccccc23)NC(=O)[C@@H]2Cc3ccccc3CN2)cc1	none
O=C(c1ccc(S(=O)(=O)Nc2ccccc2Cl)cc1)N1CCCC1	none (no result: PP5 inh, PP1 inh)
COc1ccccc1COC(=O)c1ccc(S(=O)(=O)N2CCOCC2)cc1	none
Cc1ccc(Cn2c(C)c(C(=O)NCc3cccc(C(F)(F)F)c3)sc2=O)cc1	none (no result: T cell HTS, JMJD2C inh, PP5 inh, PP1 inh)
O=C(NCCc1cn[nH]c1)c1ccc2oc(CCc3ccccc3)nc2c1	none (no result: T cell HTS, JMJD2C inh, PP5 inh, PP1 inh)
CC1(C)Cc2c(sc(NC(=O)Nc3ccccc3)c2C(N)=O)CO1	PP5 inh 10.9 | PP5 inh confirm inactive | PP1 counter 3x inactive
COc1ccc(N2C(=O)CC(NNc3nc4ccccc4s3)C2=O)cc1 (configuration not stated)	PP5 inh 12 | PP5 inh confirm inactive | PP1 counter 3x inactive
CCc1ccc(NC(=O)CCC(=O)Nc2nnc(C(C)C)s2)cc1	none
Cc1ccccc1S(=O)(=O)N(CC(O)CN1C(=O)NC(C)(C)C1=O)c1ccccc1 (configuration not stated)	PP5 inh 10.2 | PP5 inh confirm inactive | PP1 counter 3x inactive
COc1cc(Cl)cc(C(=O)O)c1OCC(=O)O	none
Cc1onc(-c2ccccc2)c1C(=O)OCC(=O)Nc1ccc(OC(F)(F)F)cc1	PP5 inh 9.7 | PP5 inh confirm inactive | PP1 counter 3x inactive
CCNC(=O)CSc1nnc(-c2ccccc2)n1-c1ccc(OCC)cc1	none
O=c1[nH]c(Nc2ccccc2)cc2ccccc12	PP5 inh 11 | PP5 inh confirm 34 | PP1 counter 3x inactive
COc1ccc(CCN2CC(C(=O)NCCc3ncccc3C)CCC2=O)cc1 (configuration not stated)	none (no result: T cell HTS, JMJD2C inh, PP5 inh, PP1 inh)
O=C(Nc1nccs1)c1cc2sccc2n1Cc1ccc(F)cc1	PP5 inh 10 | PP5 inh confirm inactive | PP1 counter 3x inactive
COc1cccc(CN(C)CC(=O)NCc2ccc(F)cc2)c1OC	PP5 inh 12.1 | PP5 inh confirm inactive | PP1 counter 3x inactive
CC1(C)Cc2c(sc(NC(=O)COc3cccc4ccccc34)c2C#N)C(C)(C)N1	PP1 inh 15.4
Cc1ccccc1S(=O)(=O)N1[C@@H](c2ccc(Br)cc2)C(C(=O)O)=CC[C@H]1c1ccc(Cl)cc1	m5-HT2A agonist 22.4 (no result: JMJD2C inh, PP5 inh, PP1 inh)
O=CNc1ccc2c3c(cccc13)-c1ccccc1-2	none (no result: T cell HTS, JMJD2C inh, PP5 inh, PP1 inh)
O=C(O)C1Nc2c(Cl)cc(Cl)c(Cl)c2C2C=CCC12 (configuration not stated)	none
Cc1ccc(S(=O)(=O)N2CCN(C(=O)NCc3ccc(F)cc3)CC2)c(C)c1	none
COC(=O)[C@]12CCCCC=C1N(Cc1cccc3ccccc13)C(=O)[C@H](CC(=O)NCC13CC4CC(CC(C4)C1)C3)C2	none (no result: T cell HTS, JMJD2C inh, PP5 inh, PP1 inh)
COc1ccc(Br)c(C(=O)Nc2ccc(F)cc2)c1	PP5 inh 16 | PP5 inh confirm inactive | PP1 counter 3x inactive
O=C(Nc1cc([N+](=O)[O-])ccc1C(=O)Nc1cccnc1)c1ccccc1	none
Cc1ccc(Cl)cc1NC1=C/C(=N\S(=O)(=O)c2cccs2)c2ccccc2C1=O	PP5 inh 11 | PP5 inh confirm 42 | PP1 counter 3x inactive
N=c1c2c(-c3ccccc3)c(-c3ccccc3)oc2ncn1CCN1CCOCC1	PP5 inh 11 | PP5 inh confirm inactive | PP1 counter 3x inactive
Cc1ccc(Sc2ccc(N)cn2)cc1	PP5 inh 14 (no result: JMJD2C inh) | PP5 inh confirm inactive | PP1 counter 3x inactive
CCOc1ccc(N2CC(C(=O)Nc3cccc(S(=O)(=O)NC4=NCCC4)c3)CC2=O)cc1 (configuration not stated)	none
COc1ccc(C2=NCN(c3ccc(C)cc3)C(=S)N2)cc1	PP5 inh 11 | PP5 inh confirm inactive | PP1 counter 3x inactive
Cc1[nH]c2ccccc2c1C(=O)C(=O)NCCCc1ccccc1	none

Source: PubChem (several laboratories)
